According to BindingDB's records for doi:10.1021/jm049696n (Human Biomolecular Research Institute, 2005):

Assays:
CYP2D6 = CYP2D6 (Homo sapiens, UniProt P10635); assay: Inhibitory concentration value against human cytochrome P-450 2D6
Method in brief: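 Baculovirus insect-cell microsomes coexpressing each CYP with reductase and b5, in 0.2 M potassium phosphate pH 8.0. Vivid blue substrate O-dealkylation used 5 µM substrate with 10 nM enzyme for 2B6, 10 µM with 5 nM for 2C19, 10 µM with 10 nM for 2D6, and 10 µM with 5 nM for 2E1. Inhibitor 0.02–400 or 0.14–300 µM. NADPH-generating system, 40 min at room temperature, fluorescence 405/460 nm. IC50 is the mean of three ± SD.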

CYP3A4 = CYP3A4 (Homo sapiens, UniProt P08684); assay: Inhibitory concentration value against human cytochrome P-450 3A4
Method in brief: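 Human liver microsomes (0.4 mg) in 0.05 M potassium phosphate, pH 7.5, with an NADPH-generating system, DETAPAC and 3 mM MgCl2. Inhibitor at 0.02–400 µM. Started with 0.2 mM testosterone and run 30 min at 37 °C with shaking. Stopped with ethyl acetate, then extracted. 6β-hydroxytestosterone measured by reverse-phase HPLC with UV detection at 254 nm. IC50 values are the mean of at least three determinations ± SD.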

CYP2E1 = CYP2E1 (Homo sapiens, UniProt P05181); assay: Inhibitory concentration value against human cytochrome P-450 2E1
Method in brief: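 Baculovirus-expressed CYP2E1 (co-expressing P450 reductase and cytochrome b5), 5 nM final, with 10 µM Vivid blue substrate in 0.2 M potassium phosphate pH 8.0. Inhibitor at eight levels from 0.02 to 400 µM, or six from 0.14 to 300 µM. Started with an NADPH-generating system, then 40 min at room temperature. O-dealkylated product read by fluorescence (ex 405/em 460 nm). IC50 is the mean of three experiments.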

Chain of CYP3A4 (P08684 whole entry): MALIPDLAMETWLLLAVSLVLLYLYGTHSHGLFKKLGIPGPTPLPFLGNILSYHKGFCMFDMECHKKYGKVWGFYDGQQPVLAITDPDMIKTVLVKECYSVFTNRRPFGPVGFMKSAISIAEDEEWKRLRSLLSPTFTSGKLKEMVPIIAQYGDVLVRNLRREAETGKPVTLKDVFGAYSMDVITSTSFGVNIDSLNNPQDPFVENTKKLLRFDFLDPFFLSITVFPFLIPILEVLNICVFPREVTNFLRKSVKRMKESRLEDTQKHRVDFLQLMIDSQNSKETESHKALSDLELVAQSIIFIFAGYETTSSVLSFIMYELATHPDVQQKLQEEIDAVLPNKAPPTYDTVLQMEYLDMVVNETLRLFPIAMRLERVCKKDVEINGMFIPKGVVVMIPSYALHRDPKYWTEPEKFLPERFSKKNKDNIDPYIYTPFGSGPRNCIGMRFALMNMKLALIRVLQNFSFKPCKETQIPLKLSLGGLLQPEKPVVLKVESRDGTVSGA
Chain of CYP2D6 (P10635 whole entry): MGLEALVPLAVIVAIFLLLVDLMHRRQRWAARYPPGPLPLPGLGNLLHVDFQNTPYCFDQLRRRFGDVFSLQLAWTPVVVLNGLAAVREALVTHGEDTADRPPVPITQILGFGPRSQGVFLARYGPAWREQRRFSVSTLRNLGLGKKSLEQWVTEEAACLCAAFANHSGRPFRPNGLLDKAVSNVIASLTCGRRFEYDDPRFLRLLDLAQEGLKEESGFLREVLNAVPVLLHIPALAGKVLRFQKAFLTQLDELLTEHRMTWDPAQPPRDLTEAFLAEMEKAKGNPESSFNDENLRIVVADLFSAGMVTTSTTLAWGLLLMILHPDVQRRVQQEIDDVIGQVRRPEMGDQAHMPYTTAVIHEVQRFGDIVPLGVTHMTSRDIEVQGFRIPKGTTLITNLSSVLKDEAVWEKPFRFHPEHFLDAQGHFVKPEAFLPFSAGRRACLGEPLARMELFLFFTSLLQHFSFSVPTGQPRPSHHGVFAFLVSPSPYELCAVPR
Chain of CYP2E1 (P05181 whole entry): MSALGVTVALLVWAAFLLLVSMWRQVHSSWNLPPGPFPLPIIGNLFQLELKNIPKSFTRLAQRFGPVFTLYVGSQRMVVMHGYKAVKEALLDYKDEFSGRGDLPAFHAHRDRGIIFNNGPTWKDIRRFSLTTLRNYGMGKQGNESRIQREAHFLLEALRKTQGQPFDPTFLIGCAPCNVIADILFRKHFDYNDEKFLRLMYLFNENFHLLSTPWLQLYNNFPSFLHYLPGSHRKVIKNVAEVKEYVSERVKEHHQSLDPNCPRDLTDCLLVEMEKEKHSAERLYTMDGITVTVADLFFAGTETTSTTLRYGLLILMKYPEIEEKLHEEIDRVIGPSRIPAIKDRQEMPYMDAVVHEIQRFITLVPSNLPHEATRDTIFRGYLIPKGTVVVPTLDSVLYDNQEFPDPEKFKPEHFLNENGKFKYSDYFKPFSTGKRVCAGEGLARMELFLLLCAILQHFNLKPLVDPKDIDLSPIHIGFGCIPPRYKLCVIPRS

Row | Structure (SMILES) | IC50 (CYP2D6) | IC50 (CYP3A4) | IC50 (CYP2E1)
1 | NCc1ccc(-c2cccnc2)s1 [US8609708, 31] | 197 µM | 77.5 µM | –
2 | O=NCc1ccc(-c2cccnc2)o1 [US8609708, 24] | > 400 µM | > 400 µM | > 400 µM
